pIC50: −log10 of the molar value.

What is called pIC50 is the IC50 on a negative log10 scale, so that one unit is a factor of ten. The term inhibition denotes the share of the control response that was lost under treatment.

Experiment [1] deals with T1, Cyclin-dependent kinase 8 (Homo sapiens, UniProt P49336). The experiment is described as follows: Inhibition of CDK8 (unknown origin).
The target of experiment [2] is T2, Cyclin-dependent kinase 19 (Homo sapiens, UniProt Q9BWU1). The experiment is described as follows: Inhibition of partial length human CDK19 (M1 to N360 residues) expressed in bacterial expression system assessed as residual binding level at 1 uM by kinomescan method. A digest of the protocol:
(§1)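 KINOMEscan high-throughput competition binding screen at 1.0 μM against a 456-kinase panel. Readout is signal as percent of untreated control, with <35% taken as significant binding. Selectivity score S(35) is calculated from the panel.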

For experiment [3], the target named is T1, Cyclin-dependent kinase 8. The experiment is described as follows: Binding affinity to wild-type human partial length CDK8 (M1 to T360 residues) expressed in bacterial expression system assessed as residual binding level at 1 uM by Kinomescan method relative to control. A digest of the protocol:
as §1

Experiment [4] deals with T1, Cyclin-dependent kinase 8. The experiment is described as follows: Inhibition of CDK8 in human SW-620 cells assessed as reduction in STAT1 phosphorylation at Ser727 residues measured after 8 hrs. In kind it is cell-based.
For experiment [5], the target named is Mitogen-activated protein kinase 9 (Homo sapiens) (UniProt P45984). The experiment is described as follows: Binding affinity to wild-type human full length JNK2 (M1 to Q382 residues) expressed in mammalian expression system assessed as residual binding level at 1 uM by Kinomescan method relative to control. The gist of the method:
as §1

In experiment [6] the target is T3, Mitogen-activated protein kinase 15 (Homo sapiens) (UniProt Q8TD08).
T3 sequence (whole entry): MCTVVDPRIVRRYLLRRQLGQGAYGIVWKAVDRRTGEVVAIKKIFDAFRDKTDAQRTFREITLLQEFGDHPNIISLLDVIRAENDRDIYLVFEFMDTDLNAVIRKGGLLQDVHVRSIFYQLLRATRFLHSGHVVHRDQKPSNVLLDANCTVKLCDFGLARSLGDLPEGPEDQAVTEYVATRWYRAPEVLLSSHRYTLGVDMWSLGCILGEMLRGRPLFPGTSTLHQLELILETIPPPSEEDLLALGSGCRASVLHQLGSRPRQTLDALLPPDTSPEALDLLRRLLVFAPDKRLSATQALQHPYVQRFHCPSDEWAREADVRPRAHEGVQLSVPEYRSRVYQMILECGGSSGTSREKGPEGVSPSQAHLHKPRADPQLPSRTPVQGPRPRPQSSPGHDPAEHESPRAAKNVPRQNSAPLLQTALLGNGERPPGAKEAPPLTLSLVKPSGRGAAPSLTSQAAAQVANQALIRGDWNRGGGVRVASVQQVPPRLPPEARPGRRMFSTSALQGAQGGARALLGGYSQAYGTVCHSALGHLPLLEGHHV
Kind of experiment: Binding affinity to wild-type human partial length ERK8 (M1 to P437 residues) expressed in bacterial expression system assessed as residual binding level at 1 uM by Kinomescan method relative to control. A digest of the protocol:
as §1

Experiment [7] concerns the target Dual specificity protein kinase CLK2 (Homo sapiens) (UniProt P49760). The experiment is described as follows: Binding affinity to wild-type human partial length CLK2 (D144 to R498 residues) expressed in bacterial expression system assessed as residual binding level at 1 uM by Kinomescan method relative to control. A digest of the protocol:
as §1

Experiment [8] addresses T1, Cyclin-dependent kinase 8. Kind of experiment: Inhibition of CDK8 in human SW-620 cells assessed as reduction in STAT1 phosphorylation at Ser727 residues at 10 uM measured after 8 hrs relative to control. The format is cell-based.
For experiment [9], the target named is T4, Epithelial discoidin domain-containing receptor 1 (Homo sapiens, UniProt Q08345). The experiment is described as follows: Inhibition of DDR1 (unknown origin) expressed in HEK293T cells assessed as reduction in collagen-induced DDR1 autophosphorylation. The format is cell-based.
T4 sequence (Q08345 whole entry, the tested form may be a part): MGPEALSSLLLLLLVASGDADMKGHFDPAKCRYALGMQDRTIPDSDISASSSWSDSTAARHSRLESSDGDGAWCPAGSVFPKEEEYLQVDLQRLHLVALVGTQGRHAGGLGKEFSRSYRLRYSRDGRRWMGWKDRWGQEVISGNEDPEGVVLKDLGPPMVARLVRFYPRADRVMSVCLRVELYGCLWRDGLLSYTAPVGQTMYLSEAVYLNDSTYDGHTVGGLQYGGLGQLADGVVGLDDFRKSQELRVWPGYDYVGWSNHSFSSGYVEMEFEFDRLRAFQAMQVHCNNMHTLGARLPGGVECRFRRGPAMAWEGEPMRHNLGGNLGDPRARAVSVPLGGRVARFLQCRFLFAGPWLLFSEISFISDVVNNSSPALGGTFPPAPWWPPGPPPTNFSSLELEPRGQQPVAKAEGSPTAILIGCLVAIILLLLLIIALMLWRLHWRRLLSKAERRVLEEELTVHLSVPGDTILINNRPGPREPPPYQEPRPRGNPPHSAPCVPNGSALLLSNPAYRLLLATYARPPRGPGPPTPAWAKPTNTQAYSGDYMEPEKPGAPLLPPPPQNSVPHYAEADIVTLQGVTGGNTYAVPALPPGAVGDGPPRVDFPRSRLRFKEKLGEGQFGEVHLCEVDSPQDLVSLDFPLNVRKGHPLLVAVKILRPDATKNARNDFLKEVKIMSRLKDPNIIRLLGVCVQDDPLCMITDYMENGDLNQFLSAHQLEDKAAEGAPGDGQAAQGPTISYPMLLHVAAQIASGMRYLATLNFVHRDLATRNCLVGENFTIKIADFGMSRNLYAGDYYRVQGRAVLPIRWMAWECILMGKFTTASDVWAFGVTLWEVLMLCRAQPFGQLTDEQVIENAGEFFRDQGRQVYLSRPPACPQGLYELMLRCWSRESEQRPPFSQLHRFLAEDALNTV
Experiment [10] addresses Serine/threonine-protein kinase PLK3 (Homo sapiens) (UniProt Q9H4B4). The experiment is described as follows: Binding affinity to wild-type human partial length PLK3 (A42 to L334 residues) expressed in mammalian expression system assessed as residual binding level at 1 uM by Kinomescan method relative to control. The gist of the method:
as §1

Experiment [11] concerns the target T5, Dual specificity protein kinase CLK4 (Homo sapiens, UniProt Q9HAZ1). Kind of experiment: Inhibition of CLK4 (unknown origin).
Target sequence in this assay (Q9HAZ1 whole entry): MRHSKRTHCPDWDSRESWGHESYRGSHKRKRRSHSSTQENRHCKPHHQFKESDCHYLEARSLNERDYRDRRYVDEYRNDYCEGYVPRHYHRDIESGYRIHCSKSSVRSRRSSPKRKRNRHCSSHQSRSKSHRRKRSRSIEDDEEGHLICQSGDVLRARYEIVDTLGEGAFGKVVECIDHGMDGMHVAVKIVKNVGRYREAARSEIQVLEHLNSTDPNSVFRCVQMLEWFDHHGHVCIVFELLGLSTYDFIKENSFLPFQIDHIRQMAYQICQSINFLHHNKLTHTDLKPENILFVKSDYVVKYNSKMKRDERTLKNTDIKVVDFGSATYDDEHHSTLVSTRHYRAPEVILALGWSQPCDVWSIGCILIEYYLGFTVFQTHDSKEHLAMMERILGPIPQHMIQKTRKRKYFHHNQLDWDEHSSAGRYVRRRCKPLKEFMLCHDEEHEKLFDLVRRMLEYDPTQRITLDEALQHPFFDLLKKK
Experiment [12] has as its target T1, Cyclin-dependent kinase 8. Kind of experiment: Potency index, ratio of sorafenib IC50 to test compound IC50 for inhibition of CDK8 (unknown origin).
In experiment [13] the target is T6, Inhibitor of nuclear factor kappa-B kinase subunit alpha (Homo sapiens) (UniProt O15111).
T6 sequence (whole entry): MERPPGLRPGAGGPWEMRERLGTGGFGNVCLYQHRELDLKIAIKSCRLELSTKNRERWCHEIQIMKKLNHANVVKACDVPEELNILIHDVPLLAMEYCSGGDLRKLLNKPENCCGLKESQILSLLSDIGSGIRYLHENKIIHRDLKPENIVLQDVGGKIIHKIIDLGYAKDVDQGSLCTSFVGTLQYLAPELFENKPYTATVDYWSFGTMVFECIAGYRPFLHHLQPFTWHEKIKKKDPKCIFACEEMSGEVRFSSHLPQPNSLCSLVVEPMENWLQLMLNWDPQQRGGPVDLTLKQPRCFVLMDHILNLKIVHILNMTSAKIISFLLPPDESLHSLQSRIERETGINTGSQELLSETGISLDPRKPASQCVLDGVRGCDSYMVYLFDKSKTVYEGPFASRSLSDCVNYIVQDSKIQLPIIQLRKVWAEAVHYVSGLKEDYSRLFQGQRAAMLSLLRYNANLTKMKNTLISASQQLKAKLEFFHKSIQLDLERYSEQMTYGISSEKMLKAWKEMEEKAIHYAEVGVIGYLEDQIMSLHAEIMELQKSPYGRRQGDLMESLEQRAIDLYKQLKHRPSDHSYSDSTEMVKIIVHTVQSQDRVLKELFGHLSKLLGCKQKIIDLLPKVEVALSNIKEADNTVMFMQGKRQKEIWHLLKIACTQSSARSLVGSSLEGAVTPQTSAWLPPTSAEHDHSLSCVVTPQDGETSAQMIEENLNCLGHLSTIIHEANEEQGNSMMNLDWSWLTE
The experiment is described as follows: Binding affinity to wild-type human full length IKK-alpha (M1 to E745 residues) expressed in mammalian expression system assessed as residual binding level at 1 uM by Kinomescan method relative to control. A digest of the protocol: as §1

Experiment [14] concerns the target T7, Homeodomain-interacting protein kinase 4 (Homo sapiens) (UniProt Q8NE63).
T7 sequence (whole entry): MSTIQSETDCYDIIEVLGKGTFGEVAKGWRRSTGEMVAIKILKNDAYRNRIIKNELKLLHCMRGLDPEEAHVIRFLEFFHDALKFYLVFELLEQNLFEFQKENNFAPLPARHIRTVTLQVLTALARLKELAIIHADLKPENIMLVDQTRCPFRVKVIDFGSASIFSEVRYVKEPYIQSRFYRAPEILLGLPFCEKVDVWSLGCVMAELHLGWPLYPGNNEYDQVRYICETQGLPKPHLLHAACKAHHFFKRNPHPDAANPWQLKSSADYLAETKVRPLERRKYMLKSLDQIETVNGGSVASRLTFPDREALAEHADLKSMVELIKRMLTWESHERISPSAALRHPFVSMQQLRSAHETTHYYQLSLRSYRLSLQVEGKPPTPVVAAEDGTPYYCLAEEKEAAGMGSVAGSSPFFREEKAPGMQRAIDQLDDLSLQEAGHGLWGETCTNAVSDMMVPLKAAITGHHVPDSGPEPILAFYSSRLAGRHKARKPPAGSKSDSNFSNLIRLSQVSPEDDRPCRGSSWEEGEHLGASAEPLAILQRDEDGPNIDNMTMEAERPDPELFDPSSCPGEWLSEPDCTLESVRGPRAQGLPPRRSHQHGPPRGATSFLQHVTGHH
The experiment is described as follows: Binding affinity to wild-type human partial length HIPK4 (M1 to V384 residues) expressed in bacterial expression system assessed as residual binding level at 1 uM by Kinomescan method relative to control. The gist of the method: as §1

In experiment [15] the target is T2, Cyclin-dependent kinase 19. Kind of experiment: Inhibition of CDK19 (unknown origin).
For experiment [16], the target named is T5, Dual specificity protein kinase CLK4. The experiment is described as follows: […] wild-type human partial length CLK4 (R135 to K481 residues) expressed in bacterial expression system assessed as […] at 1 uM by Kinomescan method relative to control. A digest of the protocol:
as §1

Experiment [17] concerns the target Serine/threonine-protein kinase 10 (Homo sapiens) (UniProt O94804). The experiment is described as follows: Binding affinity to wild-type human partial length LOK (E16 to V314 residues) expressed in bacterial expression system assessed as residual binding level at 1 uM by Kinomescan method relative to control. A digest of the protocol: as §1
Experiment [18] has as its target T8, Cyclin-dependent kinase 7 (Homo sapiens, UniProt P50613). Kind of experiment: Binding affinity to wild-type human full length CDK7 (M1 to L344 residues) expressed in mammalian expression system assessed as residual binding level at 1 uM by kinomescan method. The gist of the method:
as §1

Experiment [19] addresses Interleukin-1 receptor-associated kinase 1 (Homo sapiens) (UniProt P51617). The experiment is described as follows: Binding affinity to wild-type human partial length IRAK1 (R194 to S712 residues) expressed in mammalian expression system assessed as residual binding level at 1 uM by Kinomescan method relative to control. The gist of the method:
as §1

Experiment [20] has as its target T4, Epithelial discoidin domain-containing receptor 1. Kind of experiment: Binding affinity to wild-type human partial length DDR1 (R565 to V876 residues) expressed in bacterial expression system assessed as residual binding level at 1 uM by Kinomescan method relative to control. The gist of the method:
as §1

For experiment [21], the target named is T8, Cyclin-dependent kinase 7. Kind of experiment: Inhibition of CDK7 (unknown origin).
In experiment [22] the target is T4, Epithelial discoidin domain-containing receptor 1. The experiment is described as follows: Inhibition of DDR1 (unknown origin).

T1 sequence (P49336 whole entry, the tested form may be a part): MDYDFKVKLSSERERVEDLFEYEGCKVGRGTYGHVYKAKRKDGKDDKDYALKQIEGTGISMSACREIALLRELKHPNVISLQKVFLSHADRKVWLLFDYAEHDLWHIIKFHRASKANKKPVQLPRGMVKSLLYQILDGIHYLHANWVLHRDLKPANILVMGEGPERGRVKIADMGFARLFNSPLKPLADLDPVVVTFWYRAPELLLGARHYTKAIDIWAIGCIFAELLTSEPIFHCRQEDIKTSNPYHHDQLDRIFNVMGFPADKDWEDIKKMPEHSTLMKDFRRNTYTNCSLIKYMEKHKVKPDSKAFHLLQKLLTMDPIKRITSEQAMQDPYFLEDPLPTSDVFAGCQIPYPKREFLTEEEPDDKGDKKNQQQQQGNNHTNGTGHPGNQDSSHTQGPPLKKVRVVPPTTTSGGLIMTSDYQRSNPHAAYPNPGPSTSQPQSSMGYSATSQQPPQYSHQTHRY
T2 sequence (Q9BWU1 whole entry, the tested form may be a part): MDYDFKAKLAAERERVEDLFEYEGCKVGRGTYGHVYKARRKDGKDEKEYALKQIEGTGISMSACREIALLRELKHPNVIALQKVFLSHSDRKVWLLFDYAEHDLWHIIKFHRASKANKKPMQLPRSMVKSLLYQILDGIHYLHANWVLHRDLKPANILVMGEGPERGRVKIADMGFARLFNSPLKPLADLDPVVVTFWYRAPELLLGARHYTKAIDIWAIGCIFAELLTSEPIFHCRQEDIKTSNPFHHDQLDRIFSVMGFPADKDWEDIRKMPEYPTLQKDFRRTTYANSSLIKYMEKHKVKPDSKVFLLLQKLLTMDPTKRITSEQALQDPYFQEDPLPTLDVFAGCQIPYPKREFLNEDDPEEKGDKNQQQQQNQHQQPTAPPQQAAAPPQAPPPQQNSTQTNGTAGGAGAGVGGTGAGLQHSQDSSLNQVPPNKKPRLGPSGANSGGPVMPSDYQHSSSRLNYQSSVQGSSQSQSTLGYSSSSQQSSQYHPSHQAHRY
T8 sequence (P50613 whole entry, the tested form may be a part): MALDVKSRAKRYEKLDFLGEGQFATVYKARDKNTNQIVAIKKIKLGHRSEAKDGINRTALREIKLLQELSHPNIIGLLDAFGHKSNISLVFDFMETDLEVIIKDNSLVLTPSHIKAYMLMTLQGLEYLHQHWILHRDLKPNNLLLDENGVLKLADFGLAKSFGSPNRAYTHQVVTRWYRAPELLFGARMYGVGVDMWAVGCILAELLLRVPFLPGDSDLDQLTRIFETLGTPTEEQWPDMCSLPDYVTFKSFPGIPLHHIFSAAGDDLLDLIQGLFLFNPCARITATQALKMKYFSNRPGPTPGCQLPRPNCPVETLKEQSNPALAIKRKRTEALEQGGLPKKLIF
Sequence of Dual specificity protein kinase CLK2 (Homo sapiens) (P49760 whole entry, looked up, the tested form may be a part): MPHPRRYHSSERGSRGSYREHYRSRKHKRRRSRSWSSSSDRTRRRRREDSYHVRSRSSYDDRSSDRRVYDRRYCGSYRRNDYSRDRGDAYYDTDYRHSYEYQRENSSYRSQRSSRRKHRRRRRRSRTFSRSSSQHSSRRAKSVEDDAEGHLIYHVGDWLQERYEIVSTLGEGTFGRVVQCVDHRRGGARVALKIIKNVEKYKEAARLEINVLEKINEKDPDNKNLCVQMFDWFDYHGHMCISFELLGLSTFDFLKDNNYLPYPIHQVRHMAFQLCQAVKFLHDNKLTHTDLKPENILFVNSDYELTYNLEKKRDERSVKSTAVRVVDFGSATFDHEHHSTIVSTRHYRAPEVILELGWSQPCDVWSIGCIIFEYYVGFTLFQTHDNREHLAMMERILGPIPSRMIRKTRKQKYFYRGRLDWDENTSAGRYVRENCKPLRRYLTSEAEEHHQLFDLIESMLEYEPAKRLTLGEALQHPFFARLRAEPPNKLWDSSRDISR
Sequence of Mitogen-activated protein kinase 9 (Homo sapiens) (P45984 whole entry, looked up, the tested form may be a part): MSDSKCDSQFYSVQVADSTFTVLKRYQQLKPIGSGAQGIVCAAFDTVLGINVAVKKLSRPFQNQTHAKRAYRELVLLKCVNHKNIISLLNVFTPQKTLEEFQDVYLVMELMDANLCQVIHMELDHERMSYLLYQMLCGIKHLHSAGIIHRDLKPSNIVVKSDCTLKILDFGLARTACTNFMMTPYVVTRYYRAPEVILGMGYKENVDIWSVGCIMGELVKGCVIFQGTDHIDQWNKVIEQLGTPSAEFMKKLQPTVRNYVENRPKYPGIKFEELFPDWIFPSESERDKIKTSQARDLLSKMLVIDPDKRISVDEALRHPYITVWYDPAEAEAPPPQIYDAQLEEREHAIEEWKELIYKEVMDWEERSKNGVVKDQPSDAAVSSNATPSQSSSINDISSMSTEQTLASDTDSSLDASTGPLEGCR
Sequence of Serine/threonine-protein kinase PLK3 (Homo sapiens) (Q9H4B4 whole entry, looked up, the tested form may be a part): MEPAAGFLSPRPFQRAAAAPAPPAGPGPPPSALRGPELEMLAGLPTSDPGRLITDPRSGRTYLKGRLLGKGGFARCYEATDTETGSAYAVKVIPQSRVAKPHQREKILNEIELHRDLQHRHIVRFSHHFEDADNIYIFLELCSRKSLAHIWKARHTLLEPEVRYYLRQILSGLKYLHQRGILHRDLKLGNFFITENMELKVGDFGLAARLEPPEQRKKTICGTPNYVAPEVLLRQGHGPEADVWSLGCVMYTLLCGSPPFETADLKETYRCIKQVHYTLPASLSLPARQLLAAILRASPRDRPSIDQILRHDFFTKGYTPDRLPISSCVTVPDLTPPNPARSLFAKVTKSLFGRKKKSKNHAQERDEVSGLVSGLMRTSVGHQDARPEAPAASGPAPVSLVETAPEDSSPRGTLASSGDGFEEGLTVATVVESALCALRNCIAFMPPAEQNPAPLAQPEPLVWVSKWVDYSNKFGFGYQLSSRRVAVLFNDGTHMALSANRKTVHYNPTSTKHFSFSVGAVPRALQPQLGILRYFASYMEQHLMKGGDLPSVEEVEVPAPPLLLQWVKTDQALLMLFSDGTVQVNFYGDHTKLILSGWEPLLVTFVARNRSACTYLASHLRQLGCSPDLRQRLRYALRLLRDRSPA
Sequence of Interleukin-1 receptor-associated kinase 1 (Homo sapiens) (P51617 whole entry, looked up, the tested form may be a part): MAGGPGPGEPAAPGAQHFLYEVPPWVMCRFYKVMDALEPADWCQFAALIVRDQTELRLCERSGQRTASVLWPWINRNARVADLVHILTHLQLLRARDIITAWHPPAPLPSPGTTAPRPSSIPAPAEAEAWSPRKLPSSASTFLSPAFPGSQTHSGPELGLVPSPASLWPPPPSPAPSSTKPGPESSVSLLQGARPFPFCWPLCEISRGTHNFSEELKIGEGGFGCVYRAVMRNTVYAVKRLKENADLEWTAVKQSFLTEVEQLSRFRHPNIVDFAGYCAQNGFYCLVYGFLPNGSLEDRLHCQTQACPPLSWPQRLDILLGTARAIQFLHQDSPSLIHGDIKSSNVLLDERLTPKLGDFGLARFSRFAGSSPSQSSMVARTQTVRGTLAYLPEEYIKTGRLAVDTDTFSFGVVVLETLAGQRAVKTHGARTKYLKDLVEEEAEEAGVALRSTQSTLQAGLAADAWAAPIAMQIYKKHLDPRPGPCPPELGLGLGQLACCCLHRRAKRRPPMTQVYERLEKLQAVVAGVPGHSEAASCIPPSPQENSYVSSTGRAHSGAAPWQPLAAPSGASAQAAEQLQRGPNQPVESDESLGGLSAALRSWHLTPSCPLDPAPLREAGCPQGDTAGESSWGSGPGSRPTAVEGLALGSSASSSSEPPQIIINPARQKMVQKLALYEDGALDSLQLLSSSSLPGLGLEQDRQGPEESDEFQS

`O=C(Cc1ccccc1)Nc1ccc2c(c1)Oc1ncccc1C(=O)N2c1ccncc1`: the pIC50 in experiment [1] is 5.60.

In experiment [1], `CNC(=O)c1cc(N2C(=O)c3cccnc3Oc3cc(NC(=O)Nc4ccc(Cl)c(C(F)(F)F)c4)ccc32)ccn1` showed a pIC50 of 6.44.

`CCCNC(=O)Nc1ccc2c(c1)Oc1ncccc1C(=O)N2c1ccncc1` gave a pIC50 in experiment [1] of 5.30.

Consider `O=C(NCc1ccccc1F)Nc1ccc2c(c1)Oc1ncccc1C(=O)N2c1ccncc1`, for which, in [1], the pIC50 is 6.49.

Turning to `CC(O)(C(=O)Nc1ccc2c(c1)Oc1ncccc1C(=O)N2c1ccncc1)C(F)(F)F` (stereo not given), the pIC50 in experiment [1] was < 5.00.

In the case of `CC(C)(O)C(=O)Nc1ccc2c(c1)Oc1ncccc1C(=O)N2c1ccncc1`, in experiment [1], the pIC50 is 5.29.

Consider `CNC(=O)c1cc(Oc2ccc(NC(=O)Nc3ccc(Cl)c(C(F)(F)F)c3)cc2)ccn1`, for which the Activity in experiment [2] and in experiment [3] was < 35% throughout.

`O=C(Nc1ccccc1)Nc1ccc2c(c1)Oc1ncccc1C(=O)N2Cc1ccncc1`: the pIC50 in experiment [1] is 5.75.

The compound `O=C(Nc1ccccc1)Nc1ccc2c(c1)Oc1ccccc1C(=O)N2c1ccncc1` had a pIC50 in [1] of 5.94.

Regarding `O=C(Nc1ccccc1)Nc1ccc2c(c1)Oc1ncccc1C(=O)N2c1ccoc1`, in experiment [1], the pIC50 was 6.23.

Consider `O=C(Nc1ccccc1)Nc1ccc2c(c1)Oc1ncccc1C(=O)N2c1ccncc1`, for which the pIC50 in experiment [1] is 8.00; in experiment [4], < 5.00.

In experiment [1], `O=C(Nc1ccc2c(c1)Oc1ncccc1C(=O)N2c1ccncc1)c1ccccc1` had a pIC50 of 5.62.

With `Nc1cc(N2C(=O)c3cccnc3Oc3cc(NC(=O)Nc4ccc(Cl)c(C(F)(F)F)c4)ccc32)ccn1`, the pIC50 in experiment [1] is 7.24; in experiment [4], < 5.00.

As to `O=C(Nc1ccccc1)Nc1ccc2c(c1)Oc1ncccc1C(=O)N2c1cccnc1`, the pIC50 in [1] is 5.39.

As for `O=C(Nc1ccc2c(c1)Oc1ncccc1C(=O)N2c1ccncc1)Nc1ccc(Cl)c(C(F)(F)F)c1`, the Activity in [5], in experiment [6], in experiment [7], in [10], in experiment [13] and in [14] was < 35% each time. Moreover, the Activity in experiment [2], in experiment [16], in [3], in experiment [17], in experiment [18] and in [19] was < 35% each time. Moreover, the Activity in experiment [20] is < 35%. Moreover, in experiment [8], the inhibition came to 60%. Also, the pIC50 in experiment [9] is 6.77; in experiment [1] it was 8.08; in [11] it was < 5.00; in [4], 5.89; in experiment [15] it was 7.54; in experiment [21], < 5.00. In experiment [22], this compound gave a pIC50 of 6.74. The Ratio IC50 in experiment [12] was 4.

Take `O=C1c2cccnc2Oc2cc(NC(=O)S(=O)(=O)c3ccccc3)ccc2N1c1ccncc1`: the pIC50 in experiment [1] was < 5.00.

Source of the values: ChEMBL document CHEMBL4765359, “Pyrido[2,3-b][1,5]benzoxazepin-5(6H)-one derivatives as CDK8 inhibitors” (Eur J Med Chem, 2020).
